# Assay results taken from ChEMBL document CHEMBL4316658, “Structure and Absolute Configuration of Abietane Diterpenoids from Salvia clinopodioides: Antioxidant, Antiprotozoal, and Antipropulsive Activities” (J Nat Prod, 2019).
# Structures can show the parent of a compound that is named as a salt.
# Key:
# Entamoeba histolytica = assay: Antiparasitic activity against Entamoeba histolytica HM1-IMSS trophozoites assessed as inhibition of parasitic growth treated for 48 hrs followed by compound washout and measured after 48 hrs by MTT/PMS dye based colorimetric method; type: functional, organism-based; conditions: HM-1:IMSS
# In short: (§1)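 Axenic log-phase trophozoites in TYI-S-33 medium: E. histolytica HM1-IMSS with 10% heat-inactivated bovine serum (6 × 10^3 cells); G. lamblia IMSS:8909:1 with 10% calf serum and bovine bile (5 × 10^4 cells). Exposed 48 h at 37 °C to 2.5−200 μg/mL in DMSO, then subcultured drug-free 48 h. Counted by hemocytometer, confirmed by MTT/PMS formazan at 570 nm. Duplicates, ≥3 repeats; IC50 by probit regression.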
# Giardia intestinalis = assay: Antiparasitic activity against Giardia intestinalis IMSS:0989:1 assessed as inhibition of parasitic growth treated for 48 hrs followed by compound washout and measured after 48 hrs by MTT/PMS dye based colorimetric method; type: functional, organism-based; conditions: Giardia duodenalis, IMSS:0989:1, 48 h; in short: as §1
# Brain [1] = assay: Antioxidant activity in Wistar rat brain homogenate assessed as inhibition of […] lipid peroxidation by measuring reduction in TBARS level preincubated for 30 mins followed by […] and measured after 1 hr; type: functional, tissue-based
# In short: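 Adult male Wistar rat whole brain homogenized 1/10 (w/v) in PBS pH 7.4. Spun 10 min at 800 rcf; supernatant set to 2.666 mg protein/mL. Supernatant with EDTA and compound in DMSO preincubated 30 min at 37 °C. FeSO4 added (10 μM final), then 1 h at 37 °C. TBA/TCA reagent added, heated 80 °C 30 min, A540 read. Calibrated against TMP standard curve; IC50 by linear regression.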
# [2] = Antioxidant activity assessed as DPPH radical scavenging activity measured after 30 mins; type: functional
# In short: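 Test compound solution (50 μL) mixed with 150 μL ethanolic DPPH, 100 μM final; 37 °C for 30 min; absorbance at 515 nm. Percent inhibition relative to a 100 μM DPPH ethanol blank.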
# Rattus norvegicus = assay: Antidiarrheal activity in po dosed Sprague-Dawley rat assessed as inhibition of charcoal-gum acacia-induced hyperperistalsis by measuring reduction in distance travelled by charcoal from pylorus to cecum pretreated for 20 mins followed by charcoal meal stimulation and measured after 30 mins; type: functional; conditions: read-out: ID50 (the source's name)
# Brain [3] = assay: Potency index, ratio of BHT IC50 to test compound IC50 for antioxidant activity in Wistar rat brain homogenate assessed as inhibition of FeCl2-induced lipid peroxidation; type: functional, tissue-based
# Brain [4] = assay: Potency index, ratio of quercetin IC50 to test compound IC50 for antioxidant activity in Wistar rat brain homogenate assessed as inhibition of FeCl2-induced lipid peroxidation; type: functional, tissue-based
# [5] = Rattus norvegicus, Wistar, Brain, read-out: IC50
Compound,IC50 [2],IC50 (Brain [1]; [5]) [µM],IC50 (Entamoeba histolytica) [µM],IC50 (Giardia intestinalis) [µM],ED50 (Rattus norvegicus) [µmol/kg],further results
Cc1ncc([N+](=O)[O-])n1CCO [METRONIDAZOLE],,,0.2,1.2,,
O=c1c(O)c(-c2ccc(O)c(O)c2)oc2cc(O)cc(O)c12 [QUERCETIN],,,,,1.1,IC50 ([2]; read-out: IC50): 10.9 µM
Cc1c(C)c2c(c(C)c1O)CC[C@@](C)(CCC[C@H](C)CCC[C@H](C)CCCC(C)C)O2 [ALPHA-TOCOPHEROL],,,,,,IC50 ([2]; read-out: IC50): 31.7 µM
CC(C)c1cc2c(c(O)c1O)[C@]13CCC[C@](C)([C@H](O)OC1=O)[C@@H]3CC2,,5.9,37.8,63,4.1,Ratio IC50 (Brain [3]): 5; Ratio IC50 (Brain [4]): 4; IC50 ([2]; read-out: IC50): 24.8 µM
COC(=O)[C@]12CCC[C@](C)(C=O)[C@@H]1CCc1cc(C(C)C)c(OC)c(O)c12,Not Active,19.2,48.5,61.8,,
CC[C@H]1CN2CCc3cc(OC)c(OC)cc3[C@@H]2C[C@@H]1C[C@H]1NCCc2cc(OC)c(OC)cc21 [EMETINE],,,,0.8,,
CN(C)C(=O)C(CCN1CCC(O)(c2ccc(Cl)cc2)CC1)(c1ccccc1)c1ccccc1 [LOPERAMIDE HYDROCHLORIDE],,,,,0.2,

# Now from value to compound, other results behind:
IC50 [2],IC50 (Brain [1]; [5]) [µM],Compound,IC50 (Entamoeba histolytica) [µM],IC50 (Giardia intestinalis) [µM],ED50 (Rattus norvegicus) [µmol/kg],further results
Not Active,,COc1c(C(C)C)cc2c(c1O)[C@]13CCC[C@](C)([C@H](OC(C)=O)OC1=O)[C@@H]3CC2,34.9,46.4,,IC50 (Brain [1]): Not Active
Not Active,,COc1c(C(C)C)cc2c(c1OC(C)=O)[C@]13CCC[C@](C)([C@H](OC(C)=O)OC1=O)[C@@H]3CC2,,,,IC50 (Brain [1]): Not Active
,1.2,Cc1cc(C(C)(C)C)c(O)c(C(C)(C)C)c1 [BUTYLATED HYDROXYTOLUENE],,,,
Not Active,40.9,COc1c(C(C)C)cc2c(c1O)C[C@]13CCC[C@](C)(C(=O)O1)[C@@H]3CC2,,,,
Not Active,,CC(=O)Oc1c(C(C)C)cc2c(c1OC(C)=O)[C@]13CCC[C@](C)([C@H](OC(C)=O)OC1=O)[C@@H]3CC2,39.5,47.7,2.7,IC50 (Brain [1]): Not Active
Not Active,,COc1c(C(C)C)cc2c(c1O)[C@]13CCC[C@](C)([C@H](O)OC1=O)[C@@H]3CC2,43,67.1,2.2,IC50 (Brain [1]): Not Active
,2.7,CC(C)c1cc2c(c(O)c1O)[C@]13CCC[C@](C)(COC1=O)[C@@H]3CC2,31.3,49,5.5,Ratio IC50 (Brain [3]): 2; Ratio IC50 (Brain [4]): 2; IC50 ([2]; read-out: IC50): 29.9 µM
